Screening results: PubChem, several laboratories
dFosB activator: activators of mouse delta FosB homodimer. P13346. purified delta FosB, TAMRA-CDK5 oligo fluorescence polarization; percent of positive-control signal above neutral wells. activation, % at 25 µM. hit rate 0.99% among 340,000. AID 493131;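 active = mean activation above about 17%, with every replicate also reaching it, limit read from the data, passing the limit was not always enough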
Target sequence (P13346 whole entry, looked up): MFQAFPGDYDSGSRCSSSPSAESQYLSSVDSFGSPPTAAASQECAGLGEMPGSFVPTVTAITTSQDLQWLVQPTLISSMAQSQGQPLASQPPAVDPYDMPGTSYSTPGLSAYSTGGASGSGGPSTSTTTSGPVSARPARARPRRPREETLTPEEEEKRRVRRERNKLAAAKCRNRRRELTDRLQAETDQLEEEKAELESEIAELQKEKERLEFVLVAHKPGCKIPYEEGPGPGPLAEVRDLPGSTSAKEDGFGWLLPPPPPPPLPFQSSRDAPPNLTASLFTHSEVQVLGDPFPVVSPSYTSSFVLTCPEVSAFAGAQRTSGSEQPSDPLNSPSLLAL
PKA-R1A act: activates the PKA-R1A holoenzyme complex. PKA-R1A dissociation, Cy5-IP20 fluorescence polarization; scaled: DMSO 0%, 113 µM cGMP 100%. activation, % at 11.4 µM. AID 504707. hit rate 0.083% among 340,000. P00514+P68181;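 active = percent activation above the mean of all tested compounds plus 3 SD, cut at about 19% in these data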;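 also: higher means more PKAc released from R1A so a rise in polarization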
NTR1 ag: activates human neurotensin receptor 1. P30989. NTR1-U2OS beta-arrestin-GFP spot imaging, agonist mode. activation, % at 20 µM. hit rate 0.17% among 330,000;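 active = activation at or above 40% of the spot to cytoplasm intensity ratio, with at least 20 cells analyzed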;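 also: 0% = DMSO without peptide and 100% = 100 nM NTR1 peptide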
PKA-R2B act: activators of human PKA-R2B complex; P22694+P31323; PKA-R2B holoenzyme dissociation, Cy5-IP20 fluorescence polarization; R2B truncated from residue 108, S112A mutant; 0% DMSO only, 100% 113 µM cGMP; activation, % at 11.4 µM; hit rate 0.079% among 340,000; AID 504700;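 active = activation above a cutoff set at the mean over all compounds plus 3 SD, cut at about 18% in these data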;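 also: higher means more holoenzyme dissociation and a rise in polarization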
CAL PDZ FP-1: human CAL PDZ-peptide interaction inhibition; Q9HD26; purified CAL PDZ, TMR-peptide fluorescence polarization, 1 h; inhibition, % at 20 µM; hit rate 0.02% among 330,000;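 active = highest replicate inhibition of at least 40%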;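 also: plate controls were DMSO neutral control wells for no effect and unlabeled competitor peptide control wells for full effect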
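System: purified tagged CAL PDZ domain construct (CerCALP). Schedule: 1 h incubation at room temperature before polarization reading. Medium: 25 mM sodium phosphate pH 7.4, 150 mM NaCl, TCEP, IgG, Thesit. Read-out: percent inhibition from loss of millipolarization. Measured by: FP readout, S and P plane fluorescence. Probe or stimulus: fluorescent TMR peptide probe.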
CAL PDZ FP-2: CAL PDZ (human) peptide binding inhibition; Q9HD26; purified CAL PDZ, TMR-peptide fluorescence polarization, 1 h; inhibition, % at 24.9 µM; hit rate 0.92% among 300,000; AID 602252;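 active = mean inhibition of at least 30% with at least half of replicates also reaching 30%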;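 also: 0% = DMSO neutral control and 100% = excess unlabeled competitor peptide PRC23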
* marks the source's active call; other numbers are inactive results; ? = inconclusive; · = not tested or not shown; + = active, no number. A selection: hits, their analogues and other compounds. The true share with any hit is near 2%.

SMILES	dFosB activator	PKA-R1A act	NTR1 ag	PKA-R2B act	CAL PDZ FP-1	CAL PDZ FP-2
CN1C(=O)CN(CCN2CC(=O)N(C)C(=O)C2)CC1=O	·	2.5	·	4.9	·	·
CCOc1ccc(/C=N/OCC(=O)Nc2cc(S(=O)(=O)N3CCOCC3)ccc2OC)cc1	-4.9	-9.3	1.3	-5.0	·	46.7*
O=C1OC(CC(=O)N(Cc2nnc(-c3ccc(Cl)cc3)o2)C2CC2)c2ccccc21 (centres undefined)	-15.6	5.8	-0.9	-3.1	-2.5	·
Cc1ccc(NC(=O)c2c(-c3ccccc3)noc2C)nc1	-1.6	-9.0	1.4	5.2	-0.6	+
COc1ccc(/C=C2/SC(=S)N(CCCC(=O)Nc3ccc(O)cc3)C2=O)cc1	-4.2	-3.2	4.6	-1.2	-0.5	46.1*
Fc1ccc(Nc2nc(NCc3ccco3)c3ccccc3n2)cc1	52.7*	-7.5	35.9	5.0	-4.1	·
Cc1ccc(NC(=O)c2ncn(CCCNCCCc3ccccc3)n2)cc1C	0.1	-7.4	·	-5.9	-0.4	-2.2
Cc1ccc(S(=O)(=O)N2CCCCC2)cc1NC(=O)CSc1ncn[nH]1	-4.4	-1.0	-0.1	12.8	-0.7	·
CCOC(=O)N1CCN(Cc2nc3c(c(=O)n(C)c(=O)n3C)n2Cc2cccc(C)c2)CC1	-5.3	2.8	1.1	4.1	·	-5.0
CCOc1cc(/C=N/N=C(N)N)ccc1OCc1ccc(Cl)cc1	56.3*	-9.1	·	-4.6	-3.5	-3.7
CCCn1c(SCC(=O)c2ccc3c(c2)NC(=O)CO3)nc2ccccc21	7.8	8.7	2.2	-14.6	-0.1	2.2
Cc1cccc2sc(N(CCN(C)C)C(=O)c3cc(Cl)sc3Cl)nc12	-2.5	-10.6	2.1	-11.6	-1.4	-2.4
O=C(NCC1CCCCC1)c1cccnc1	4.1	0.6	0.3	-9.2	3.5	43.4*
O=C(N/N=C/c1c[nH]c2ccccc12)c1ccccc1	-1.6	-6.0	0.7	6.9	-0.2	37.5*
O=C(c1ccco1)N1CCN(Cc2cc(=O)oc3cc(O)ccc23)CC1	-1.9	-5.0	-1.2	2.4	-0.7	48.2*
Cc1ccc(C)c(S(=O)(=O)Nc2cc(SCC(=O)O)c(O)c3ccccc23)c1	-6.0	2.4	·	-7.1	45.2*	17.3
CCN1CCCC1CNC(=O)c1ccc2c(c1)NC(=O)/C(=C\c1ccc(OC)c(OC)c1)S2 (centres undefined)	44.4*	-3.9	1.4	5.4	-1.9	0.3
CCCn1c(=S)[nH]c2cc(OC)c(OC)cc2c1=O	-1.8	-1.5	2.7	-1.0	-3.5	-2.2
CCN(CC)CCCNc1nc2ccccc2c2[nH]c3ccc(OC)cc3c12	77.8*	-10.5	·	0.0	12.8	-3.2
COc1cc2[nH]c(=S)n(Cc3cccs3)c(=O)c2cc1OC	19.4*	-8.8	2.7	-18.1	-3.3	-8.2
Cc1ccc(F)c(CNC(=O)C2CCC(=O)N(Cc3ccccn3)C2)c1F (centres undefined)	0.9	-5.6	0.1	-4.3	-0.3	-3.6
Cc1ccc(S(=O)(=O)N(C)CC(=O)NCCCn2nc(C)cc2C)cc1	-1.5	10.8	0.3	-8.9	1.2	62.4*
C=CCCCCCCCCC(=O)NNC1CC(=O)N(c2ccccc2)C1=O (centres undefined)	-0.3	-5.2	1.0	7.6	-0.3	48.6*
C=CC(C)n1c(Br)nc2c1c(=O)[nH]c(=O)n2C (centres undefined)	-0.5	-10.5	-1.4	-5.9	·	-4.0
COc1ccc(-n2nc(C(=O)NCC(=O)Nc3cc(OC)c(OC)c(OC)c3)c3ccccc3c2=O)cc1Cl	21.4*	0.9	-0.3	-10.4	-1.4	0.3
SMILES	dFosB activator	PKA-R1A act	NTR1 ag	PKA-R2B act	CAL PDZ FP-1	CAL PDZ FP-2
Cc1cc(CN(C)C(=O)C2CCC(=O)N(CCc3cccc(F)c3)C2)on1 (centres undefined)	-1.0	-4.5	0.2	3.1	-0.5	58.8*
COc1ccc(-c2c(C)nn3c(NC4CCCC4)cc(C)nc23)cc1OC	-3.0	-1.7	7.3	11.0	0.0	-0.3
COc1ccc(CCN2CC(C(=O)Nc3nccs3)CC2=O)cc1OC (centres undefined)	-6.9	-5.2	0.2	1.4	1.0	·
COc1ccc2sc(N(CCN(C)C)C(=O)/C=C/c3cccs3)nc2c1	?	-15.8	4.3	-5.4	-3.4	-4.3
Cc1ccc(C(=O)NN2C(=O)CSC2=S)cc1	-11.2	8.8	2.0	-0.9	-0.6	-3.7
Cc1nc(SCc2nc3c(F)cccc3[nH]2)c2oc3ccccc3c2n1	6.1	-12.2	0.3	-2.2	2.7	-4.1
NS(=O)(=O)c1ccc(CNC(=O)c2cccnc2Cl)cc1	-3.4	-5.3	-2.0	2.6	-2.0	-1.9
O=C(O)COc1ccc(NC(=O)c2ccc3c(c2)C(=O)N(CC2CCCO2)C3=O)cc1 (centres undefined)	·	-0.2	·	4.3	·	·
C(C#CCN1CCOCC1)#CCN1CCOCC1	-3.8	-7.1	·	-2.0	0.7	·
O=C1CC(c2ccc(O)cc2)Oc2ccccc21 (centres undefined)	-5.1	-4.3	-0.7	2.1	-3.3	7.4
CCCn1c(=C(C#N)C#N)s/c(=C2\C=Cc3ccccc3N2CC)c1=O	7.9	-3.6	·	1.2	0.1	54.9*
CNC(=O)NC(=O)Cn1nc2n(c1=O)-c1ccccc1SC2	-0.6	-7.9	1.6	-1.1	0.1	53.2*
CCOC(=O)C1(COCc2ccccc2)CCCCC1=O (centres undefined)	·	-1.8	·	2.6	·	·
CCc1ccc(NC(=S)NCc2ccccc2)cc1	1.9	0.1	1.1	-7.5	-1.0	48.7*
CCOC(=O)N1CCC(Nc2c(Nc3ccc(F)cc3)c(=O)c2=O)CC1	-3.4	-2.5	-2.3	-1.2	-0.3	59.1*
O=C(CCN1C(=O)/C(=C/c2ccc(F)cc2)SC1=S)NC1CCS(=O)(=O)C1 (centres undefined)	-1.9	-6.5	-0.1	-13.2	-1.8	-4.9
CCc1ccc(CN(C)C(C)C(=O)NCc2ccccc2)cc1 (centres undefined)	6.6	-7.4	·	-6.9	·	51.5*
COc1ccc(NC(=O)COC(=O)COc2cccc(Br)c2)cc1OC	-3.6	-7.9	-0.3	-1.4	11.0	35.7*
O=C(O)c1ccc(/C=N/NC(=O)c2cc3ccccc3cc2O)cc1	2.4	-4.4	-0.1	-9.4	-1.3	45.8*
O=C(Nc1ccc(Cl)cn1)c1ccccc1SCc1ccccc1	-1.6	-6.6	5.3	-3.1	0.2	-4.0
Cc1cccn2c(CNC3CCCc4ccccc43)c(C(=O)N3CCOCC3)nc12 (centres undefined)	-4.1	2.8	0.5	-11.3	1.8	0.8
O=C(NC1CCCCC1)C1CCN(c2nccs2)CC1	-4.0	2.6	1.1	-4.9	-2.0	33.5*
CCOC(=O)Oc1c(OC)cc(C(=O)O[C@@H]2C[C@@H]3CN4CCc5c([nH]c6cc(OC)ccc56)[C@H]4C[C@@H]3[C@H](C(=O)OC)[C@H]2OC)cc1OC	29.3*	-3.2	3.5	3.1	2.4	0.0
